Not all results are given here.
Apaf1 activ: activators of human Apaf-1 apoptosome, primary screen, biochemical, DEVD-Rh110 fluorescence, uHTS. Apoptotic protease-activating factor 1 (Homo sapiens), O14727. 0.31% of 330,000 active. Apaf-1 apoptosome caspase-3 activation; stronger effect = lower value. activity change, negative = activation, % at 20 µM;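 active = activity change at or below -40% at 20 µM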
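Material: biochemical Apaf-1 apoptosome reconstitution; Medium: 20 mM HEPES buffer, pH 7.5, containing CHAPS and BSA; Reagent: dATP, cytochrome c, and (Z-DEVD)2-Rh110 caspase-3 substrate; Times: 30 min preincubation, 50 min reaction, room temperature; Signal: Rh110 fluorescence, excitation 480 nm, emission 540 nm; Measure: Caspase-3 activity via Apaf-1.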
Rh110 act interf: Rh110 fluorescence interference by putative Apaf-1 activators, confirmation, artefact control for Apaf-1 activator project, biochemical, 20 µM; AID 504616, 2011; quenched caspase reaction, Ex480/Em540; fluorescence interference (activity change), % at 20 µM, hits read low; 980 tested, under 10 active; shares compounds with Apaf1 activ;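 active = mean activity change at or below -40% when tested at 20 µM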
Apaf-1 act conf2: Apaf-1 activators, single-dose retest, confirmation, biochemical, fluorescence, DEVD-Rh110, 20 µM; 5% of 980 active; reconstituted apoptosome caspase-3 activity; stronger effect = lower value; activity change, negative = activation, % at 20 µM; shares compounds with Apaf1 activ;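 active = mean activity change at or below -40%, meaning activation of 40% or more, at 20 µM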
Apaf1 act interf: fluorescence interference of Apaf-1 activator hits, dose response, artefact control for Apaf-1 activator project. shares compounds with Apaf1 activ. fluorescence interference counterscreen, Apaf-1 activator assay. EC50, µM. 55 tested, under 10 active. AID 588592, 2011; call rule not given here
* = called active by the depositor; nt = no result shown.

SMILES	Apaf1 activ	Rh110 act interf	Apaf-1 act conf2	others
CN1CCCC1CCNc1ccc2sc3ccccc3c(=O)c2c1 (stereo not drawn)	43.9	nt	nt
CCC/C(=C1/c2ccccc2C(=O)N1c1ccccc1)c1cnc(OC)nc1	41.0	nt	nt
CCOc1cc(CNc2ccc(O)cc2)ccc1OCc1ccc(Cl)cc1Cl	93.5	nt	nt
CCC(OCC(O)CN1CCCCC1)c1ccccc1 (stereo not drawn)	-516.0*	0.0	11.8
CCOc1nc2cnccc2n(CC(=O)Nc2ccccc2F)c1=O	-49.0*	-0.7	7.1
COc1ccc(C2CC(c3ccc(OC)cc3)n3nc(NC(=O)c4ccco4)nc3N2)cc1 (stereo not drawn)	-329.7*	-8.5	15.3
COCCNC(=O)c1c(N)n(CCC2=CCCCC2)c2nc3ccccc3nc12	63.3	nt	nt
Oc1c(Cl)cc(Cl)c2c1NCCC2	46.6	nt	nt
Cc1noc(NS(=O)(=O)c2ccc(N/C=C\C(=O)c3ccc(F)cc3)cc2)c1C	-110.7*	-3.1	20.9
O=C(CSc1ccc(-c2ccc3c(c2)OCO3)nn1)Nc1nccs1	-45.3*	8.6	11.5
COc1ccc2c(c1)c(=O)oc1cc(O)ccc12	-298.5*	1.6	10.5
COC(=O)C1=C(C)N(Cc2ccccc2)C(=NCc2cccc(C(F)(F)F)c2)N[C@H]1c1cccc(C(F)(F)F)c1	74.5	nt	nt
O=C1/C(=C\c2ccc(-c3ccccc3[N+](=O)[O-])o2)C(c2ccccc2)=NN1c1ccccc1	43.8	nt	nt
Cc1[nH][nH]c(=O)c1C(c1ccc(-c2ccc(Cl)c(Cl)c2)o1)c1c(C)[nH][nH]c1=O	78.8	nt	nt
O=C1C=C(Nc2ccccc2)c2ccccc2C1=O	91.9	nt	nt
COc1ccc(-c2csc(-c3ccc(O)cc3)n2)cc1	-115.7*	8.4	4.5
Cc1onc(-c2ccccc2Cl)c1C(=O)NCc1ccc2c(c1)cc(C)n2C	53.1	nt	nt
N#Cc1c(N2CCCC2)nc(N)c2c(N)nc(N3CCCC3)cc12	98.1	nt	nt
COc1cccc(-c2sc3ccccc3c2-c2ccc(OCCN(C)C)cc2)c1	75.5	nt	nt
Cc1cc(NC(=O)c2cccc(S(=O)(=O)N3CCOCC3)c2)no1	-49.7*	2.4	9.1
C[C@@H]1CN([C@@H](C)CO)C(=O)c2cc(NC(=O)Nc3ccc(F)cc3)ccc2O[C@@H]1CN(C)Cc1ccc(Oc2ccccc2)cc1	41.8	nt	nt
CCN(CC(=O)Nc1c(F)cccc1F)C(=O)Cc1ccsc1	52.3	nt	nt
COc1cc(CCc2ccccc2)c(C(=O)O)c(O)c1C/C=C(/C)CCC=C(C)C	43.3	nt	nt
O=C(NCCO)Nc1ccc2nc(-c3ccco3)c(-c3ccco3)nc2c1	70.6	nt	nt
COC(=O)c1ccccc1-c1ccc(/C=C2\C(=O)N(c3ccccc3)N=C2c2ccccc2)o1	62.3	nt	nt	Apaf1 act interf=>100
SMILES	Apaf1 activ	Rh110 act interf	Apaf-1 act conf2	others
CN(C)c1cc(N/N=C\c2ccccc2)nc(N(C)C)n1	94.8	nt	nt
O=C(O)c1cccc(NC2=C(n3nnc4ccccc43)C(=O)c3ccccc3C2=O)c1	58.2	nt	nt
CC(=O)O[C@]1(C(C)=O)CC[C@H]2[C@@H]3C[C@H](C)C4=CC(=O)CC[C@]4(C)[C@H]3CC[C@@]21C	17.8	nt	nt
CCOC(=O)N1CCC(Nc2c(-c3ccc(C)c(C)c3)c(=O)c2=O)CC1	-201.7*	10.2	12.4
CN(Cc1ccc(Cl)c(Cl)c1)C(=O)c1cccc(S(=O)(=O)N2CCN(Cc3ccccc3)CC2)c1	71.8	nt	nt
COc1ccc(N2CCCn3c2nc2c3c(=O)n(Cc3ccc(C)cc3)c(=O)n2C)c(OC)c1	-100.2*	8.2	21.1
N#Cc1c(N(CCO)CCO)nc(N)c2c(N)nc3c(c12)CC(=O)N3CC1CCCO1 (stereo not drawn)	97.6	nt	nt
Cc1cc(N2CCCCC2)nc(N2CCOCC2)n1	-56.7*	5.9	10.4
Cc1ccc(S(=O)(=O)C(C#N)c2nc3ccccc3nc2N2CCCC2)cc1 (stereo not drawn)	77.2	nt	nt
Cc1cc2oc3cc(NCCC4CCCN4C)ccc3c(=O)c2cc1C (stereo not drawn)	43.5	nt	nt
CCSc1nsc(NC(=O)Nc2ccc(F)cc2F)n1	-94.7*	6.4	16.1
CC(C)N=c1cc2n(-c3ccc(Cl)cc3)c3ccccc3nc-2cc1Nc1ccc(Cl)cc1	68.2	nt	nt
C=CCn1c(NC(=O)c2ccc(Br)o2)c(S(=O)(=O)c2ccccc2)c2nc3ccccc3nc21	62.8	nt	nt
C=CCC[C@@H](Cc1ccc(F)cc1)C(=O)OC[C@@H]1CCCN1C(=O)[C@H](CC=C)CC(=O)N[C@H](CO)Cc1ccccc1	43.1	nt	nt
CCCCCCSc1ccc(-c2nc3cnccn3c2NCCCC)cc1	55.9	nt	nt
NCCc1cnc[nH]1	3.0	nt	nt
Cc1ccc(C)c(NC(=S)Nc2cccc3cnccc23)c1	95.7	nt	nt
CCOC(=O)C1=C(c2ccccc2)NC(N)=NC1c1ccc(OCc2ccc(Cl)cc2)c(OC)c1 (stereo not drawn)	58.1	nt	nt
Cc1cccc(NC(=O)NC2CCCc3ccccc32)c1 (stereo not drawn)	-378.7*	1.3	0.5
COCCNC(=O)c1cc2nc(-c3ccccc3)cc(C)n2n1	-169.1*	12.2	13.6
Cc1cc(-c2nnc(CCC(=O)NC(C)(C)C34CC5CC(CC(C5)C3)C4)o2)no1	-54.5*	7.8	5.0
O=c1[nH]c(C2CCCN(S(=O)(=O)c3ccccc3F)C2)nc2c1nnn2Cc1ccccc1Cl (stereo not drawn)	41.2	nt	nt
CC[C@@H](C)[C@@H]1CN([C@@H](C)CN2CCC[C@H]2CN2C(N)=NC[C@@H]2Cc2ccccc2)C(=N)N1CCCC1CCCC1	61.6	nt	nt
Nc1ccc2c(c1)C(=O)C(=O)c1ccccc1-2	97.5	nt	nt
O=C1c2ccccc2-c2c1nc1c([n+]2[O-])CCCC1	41.6	nt	nt
SMILES	Apaf1 activ	Rh110 act interf	Apaf-1 act conf2	others
COc1cccc(-c2nnc(SC(C(=O)c3c[nH]c4ccccc34)c3ccccc3)n2C)c1 (stereo not drawn)	42.9	nt	nt
COc1ccc(S(=O)(=O)/N=C2\C=C(Nc3ccc(O)cc3)C(=O)c3ccccc32)cc1	96.4	nt	nt
CC(=O)[C@@H]1[C@@H]2C(=O)N(c3ccc(F)c(Cl)c3)C(=O)[C@@H]2C2c3ccccc3C=CN21 (stereo partly drawn)	71.9	nt	nt
Clc1ccc(-c2cn3nc4c(nc3n2)CCCC4)cc1	65.3	nt	nt
C#CCOCCOCCOCCNc1nc(N2CCN(C(=O)C([C@@H](C)O)n3cc([C@@H](N)CCCCN)nn3)CC2)nc(N2CCN(C(=O)[C@H](CCCCN)n3cc([C@@H](N)CC(N)=O)nn3)CC2)n1 (stereo partly drawn)	51.1	nt	nt
CC(C)NC1=C(Cl)C(=O)c2ccccc2C1=O	63.2	nt	nt
Cc1cccc(NC(=O)CSCC(=O)N(C)Cc2ccc(Cl)c(Cl)c2)c1	62.6	nt	nt
CN(CCO)c1cc(Sc2nc3ccccc3s2)c2nonc2c1[N+](=O)[O-]	51.8	nt	nt
COc1cc(/C=N/N=C(N)N)ccc1OCc1ccc(Cl)cc1	40.1	nt	nt
